The source made the active and inactive calls. No cut-off for these calls is given here.
Columns and labels:
Mus musculus [1] = test: Antitumor activity against mouse advanced Lewis lung carcinoma allografted in ip dosed BDF1 mouse assessed as disease cure administered as single dose on day 6 or 7 post-tumor implantation; format: functional, organism-based
How it was run: (§1)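 BDF1 mice (C57Blk/6 × DBA/2) implanted sc by trocar with Lewis lung tumor fragments of about 40 mg, taken only from bacteriologically sterile donor tumors. Mice bearing tumors of about 400 mg (day 6-7) were selected. Each received a single ip dose on day 7, at or below the LD10 in normal mice. Groups were of 10 mice. Tumor weight was taken from calipers as w = ab²/2, measured at least twice weekly. Matched non-tumor mice served as toxicity controls.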

Mus musculus [2] = test: Antitumor activity against mouse advanced Lewis lung carcinoma allografted in BDF1 mouse assessed as disease cure at 48 mg/kg, ip administered as single dose on 7th day post-tumor implantation measured for 80 days post-drug treatment; format: functional, organism-based; set-up: dose 48 mg/kg; how it was run: as §1
[3] = Antitumor activity against mouse advanced Lewis lung carcinoma allografted in ip dosed BDF1 mouse assessed as increase in host lifespan administered as single dose on day 6 or 7 post-tumor implantation; format: functional
How it was run: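 Advanced Lewis lung model: about 40 mg fragments implanted sc by trocar into BDF1 mice, and mice with tumors of about 400 mg (day 6-7) selected. Tumor weight from calipers, w = ab²/2. Agent given as one ip dose in distilled water or physiological saline. Nontumor-bearing mice received matching doses as toxicity controls.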

Mus musculus [4] = test: Antitumor activity against mouse advanced Lewis lung carcinoma allografted in BDF1 mouse assessed as disease cure at 32 mg/kg, ip administered as single dose on 7th day post-tumor implantation measured for 80 days post-drug treatment; format: functional, organism-based; set-up: dose 32 mg/kg; how it was run: as §1
Mus musculus [5] = test: Antitumor activity against mouse advanced Lewis lung carcinoma allografted in BDF1 mouse assessed as complete regression of established tumor at 32 mg/kg, ip administered as single dose on 7th day post-tumor implantation; format: functional, organism-based; set-up: dose 32 mg/kg
How it was run: (§2)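 BDF1 mice (C57Blk/6 × DBA/2) implanted sc by trocar with about 40 mg Lewis lung tumor fragments from bacteriologically sterile donors. Advanced-disease groups held tumors of about 400 mg by day 6-7, sized by caliper (w = ab²/2). Single ip injection on day 7, in water or saline vehicle, at or below the LD10 in normal mice. Tumors measured at least twice weekly.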

[6] = Antitumor activity against mouse early Lewis lung carcinoma allografted in BDF1 mouse assessed as increase in host life span at 48 mg/kg, ip administered as single dose on 1 or 2 days post-tumor implantation; format: functional; conditions: route intraperitoneal
How it was run: (§3)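 BDF1 mice (C57Blk/6 × DBA/2) implanted sc by trocar with ~40 mg Lewis lung tumor fragments from bacteriologically sterile donor tumors. Single ip dose on day 1 or 2, as a solution or suspension in water (CMC or gum acacia) or saline (HPC or Tween 80). Read-out is […]. Same-dose toxicity controls were run in nontumor-bearing mice.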

[7] = Antitumor activity against mouse early Lewis lung carcinoma allografted in BDF1 mouse assessed as time delay in tumor growth at 48 mg/kg, ip administered as single dose on 1 or 2 days post-tumor implantation; format: functional; conditions: route intraperitoneal
How it was run: (§4)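 BDF1 mice (C57Blk/6 × DBA/2) implanted sc by trocar with ~40 mg Lewis lung tumor fragments from bacteriologically sterile donors. A single ip dose was given on day 1 or 2, as a solution or suspension in water or saline with suspending agent, at ≤0.5 ml. Tumors were measured by caliper at least twice weekly, with weight = ab²/2. Delay was taken as the days for the tumor to reach 1 g.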

Mus musculus [8] = test: Antitumor activity against mouse advanced Lewis lung carcinoma allografted in BDF1 mouse assessed as complete regression of established tumor at 48 mg/kg, ip administered as single dose on 7th day post-tumor implantation; format: functional, organism-based; set-up: dose 48 mg/kg; how it was run: as §1
[9] = Antitumor activity against mouse advanced Lewis lung carcinoma allografted in BDF1 mouse assessed as increase in host life span at 32 mg/kg, ip administered as single dose on 7th day post-tumor implantation; format: functional; conditions: route intraperitoneal; how it was run: as §2
[10] = Antitumor activity against mouse early Lewis lung carcinoma allografted in BDF1 mouse assessed as increase in host life span at 21 mg/kg, ip administered as single dose on 1 or 2 days post-tumor implantation; format: functional; conditions: route intraperitoneal; how it was run: as §3
[11] = Antitumor activity against mouse advanced Lewis lung carcinoma allografted in BDF1 mouse assessed as increase in host life span at 48 mg/kg, ip administered as single dose on 7th day post-tumor implantation; format: functional; conditions: route intraperitoneal; how it was run: as §2
Mus musculus [12] = test: Antitumor activity against mouse advanced Lewis lung carcinoma allografted in BDF1 mouse assessed as complete regression of established tumor at 21 mg/kg, ip administered as single dose on 7th day post-tumor implantation; format: functional, organism-based; set-up: dose 21 mg/kg; how it was run: as §1
[13] = Antitumor activity against mouse early Lewis lung carcinoma allografted in BDF1 mouse assessed as time delay in tumor growth at 21 mg/kg, ip administered as single dose on 1 or 2 days post-tumor implantation; format: functional; conditions: route intraperitoneal; how it was run: as §4
Mus musculus [14] = test: Antitumor activity against mouse advanced Lewis lung carcinoma allografted in BDF1 mouse assessed as disease cure at 21 mg/kg, ip administered as single dose on 7th day post-tumor implantation measured for 80 days post-drug treatment; format: functional, organism-based; set-up: dose 21 mg/kg; how it was run: as §1
[15] = Antitumor activity against mouse advanced Lewis lung carcinoma allografted in BDF1 mouse assessed as increase in host life span at 21 mg/kg, ip administered as single dose on 7th day post-tumor implantation; format: functional; conditions: route intraperitoneal; how it was run: as §2
Mus musculus [16] = test: Antitumor activity against mouse advanced Lewis lung carcinoma allografted in ip dosed BDF1 mouse assessed as complete regression of established tumor administered as single dose on day 6 or 7 post-tumor implantation; format: functional, organism-based; how it was run: as §1
[17] = Antitumor activity against mouse early Lewis lung carcinoma allografted in ip dosed BDF1 mouse assessed as disease cure administered as single dose on 1 or 2 days post-tumor implantation measured for 80 days post-drug treatment; format: functional
How it was run: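 BDF1 mice implanted sc by trocar with ~40 mg Lewis lung fragments from sterile donor tumors. A single ip dose was given on day 1 or 2 after implant, in water or saline vehicle. Cures were scored in animals observed for at least 80 days after treatment. Drug-toxicity controls were matched non-tumor-bearing mice monitored for body weight and deaths.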

[18] = Antitumor activity against mouse early Lewis lung carcinoma allografted in BDF1 mouse assessed as time delay in tumor growth at 25 mg/kg, ip administered as single dose on 1 or 2 days post-tumor implantation; format: functional; conditions: route intraperitoneal; how it was run: as §4
[19] = Antitumor activity against mouse early Lewis lung carcinoma allografted in BDF1 mouse assessed as increase in host life span at 38 mg/kg, ip administered as single dose on 1 or 2 days post-tumor implantation; format: functional; conditions: route intraperitoneal; how it was run: as §3
[20] = Ratio of ED50 for antitumor activity against mouse L1210 cells allografted in ip dosed mouse to LD10 for mouse
[21] = Antitumor activity against mouse early Lewis lung carcinoma allografted in BDF1 mouse assessed as increase in host life span at 25 mg/kg, ip administered as single dose on 1 or 2 days post-tumor implantation; format: functional; conditions: route intraperitoneal; how it was run: as §3
[22] = Antitumor activity against mouse early Lewis lung carcinoma allografted in BDF1 mouse assessed as time delay in tumor growth at 38 mg/kg, ip administered as single dose on 1 or 2 days post-tumor implantation; format: functional; conditions: route intraperitoneal; how it was run: as §4
L1210 = test: Antitumor activity against mouse L1210 cells allografted in ip dosed mouse assessed as disease cure administered as single dose; format: functional, organism-based
[23] = Antitumor activity against mouse early Lewis lung carcinoma allografted in BDF1 mouse assessed as increase in host life span at 45 mg/kg, ip administered as single dose on 1 or 2 days post-tumor implantation; format: functional; conditions: route intraperitoneal; how it was run: as §3
[24] = Antitumor activity against mouse early Lewis lung carcinoma allografted in BDF1 mouse assessed as time delay in tumor growth at 45 mg/kg, ip administered as single dose on 1 or 2 days post-tumor implantation; format: functional; conditions: route intraperitoneal; how it was run: as §4
[25] = Antitumor activity against mouse early Lewis lung carcinoma allografted in BDF1 mouse assessed as time delay in tumor growth at 30 mg/kg, ip administered as single dose on 1 or 2 days post-tumor implantation; format: functional; conditions: route intraperitoneal; how it was run: as §4
[26] = Antitumor activity against mouse early Lewis lung carcinoma allografted in BDF1 mouse assessed as increase in host life span at 30 mg/kg, ip administered as single dose on 1 or 2 days post-tumor implantation; format: functional; conditions: route intraperitoneal; how it was run: as §3

**Q.** Which results are given for `CC(=O)OC[C@H]1CC[C@H](NC(=O)N(CCF)N=O)CC1`?
**A.** Activity (Mus musculus [1]): inactive; Activity (Mus musculus [2]): inactive; ILS [3]: >25%; Activity (Mus musculus [4]): inactive; inhibition (Mus musculus [5]): inactive; ILS at 48 mg/kg [6]: 7%; Time [7]: 12 days; inhibition (Mus musculus [8]): inactive; ILS at 32 mg/kg [9]: 13%; ILS at 21 mg/kg [10]: 24%; ILS at 48 mg/kg [11]: 26%; inhibition (Mus musculus [12]): inactive; Time [13]: 1.3 days; Activity (Mus musculus [14]): inactive; ILS at 21 mg/kg [15]: 26%; inhibition (Mus musculus [16]): inactive

**Q.** With `O=NN(CCCl)C(=O)N[C@H]1CC[C@@H](CC(=O)O)CC1` as the molecule, how does the ILS [3] read?
**A.** <25%

**Q.** And the Activity [17]?
**A.** >50%

**Q.** And the Time [18]?
**A.** 8.2 days

**Q.** And the ILS at 38 mg/kg [19]?
**A.** 42%

**Q.** And the Ratio [20]?
**A.** 0.4

**Q.** What about the ILS at 25 mg/kg [21] of the same molecule?
**A.** 59%

**Q.** And the Time [22]?
**A.** 9.2 days

**Q.** And the inhibition (Mus musculus [16])?
**A.** inactive

**Q.** What does the source list for `O=NN(CCCl)C(=O)N[C@H]1CC[C@@H](O)CC1`?
**A.** ILS [3]: <25%; Activity (L1210): inactive; ILS at 45 mg/kg [23]: 110%; Time [24]: 18 days; Activity [17]: 10%; Time [25]: 5.1 days; ILS at 30 mg/kg [26]: 92%; inhibition (Mus musculus [16]): inactive

Reference: ChEMBL document CHEMBL3271979, “Inhibition of solid tumors by nitrosoureas. 1. Lewis lung carcinoma” (1977)
